The values below come from ChEMBL document CHEMBL1148012, “Synthesis, inhibition and binding of simple non-nitrogen inhibitors of monoamine transporters” (Bioorg Med Chem, 2007).

The target of assay [1] is T1, Sodium-dependent dopamine transporter (Homo sapiens, UniProt Q01959). In words: Displacement of [125I]RTI55 from human DAT expressed in COS1 cell membrane. The class given is cell membranes, COS-1. The gist of the method:
(§1)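 Membranes from COS-1 cells stably transfected with hDAT or hSERT (pIRES, blasticidin selection), homogenised and washed, resuspended in PBSCM. Filtration onto PEI-soaked GF/B filters, scintillation counting.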

In assay [2] the target is T2, Sodium-dependent serotonin transporter (Homo sapiens, UniProt P31645). In words: Displacement of [125I]RTI55 from human SERT expressed in COS1 cell membrane. The format is cell membranes, COS-1. The gist of the method:
as §1

Assay [3] addresses T3, Sodium-dependent noradrenaline transporter (Homo sapiens, UniProt P23975). In words: Displacement of [125I]RTI55 from human NET expressed in COS1 cell membrane. The format is cell membranes, COS-1.
For assay [4], the target named is T1, Sodium-dependent dopamine transporter. In words: Inhibition of [3H]DA uptake in human DAT expressed in COS1 cell membrane. The format is functional, cell-based, COS-1. In a few lines: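 Intact COS-1 cells stably expressing hDAT, grown two days at 37 °C, washed in PBSCM pH 7.4. Drug dilutions preincubated 30 min, then 30–100 nM [3H]DA added with drug. Uptake 10 min at 20 °C, stopped by aspiration and washing. Accumulated radioactivity counted after solubilising cells in scintillant. IC50 determined.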

Assay [5] has as its target T3, Sodium-dependent noradrenaline transporter. In words: Inhibition of [3H]DA uptake in human NET expressed in COS1 cell membrane. The class given is functional, cell-based, COS-1.
For assay [6], the target named is T2, Sodium-dependent serotonin transporter. In words: Inhibition of [3H]SER uptake in human SERT expressed in COS1 cell membrane. The format is functional, cell-based, COS-1. The gist of the method: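 Intact COS-1 cells stably expressing hSERT, grown two days at 37 °C, washed in PBSCM pH 7.4. Drug dilutions preincubated 30 min, then 30–100 nM [3H]5-HT added with drug. Uptake 10 min at 20 °C, stopped by aspiration and washing. Accumulated radioactivity counted after solubilising cells in scintillant. IC50 determined.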

T1 sequence (Q01959 whole entry): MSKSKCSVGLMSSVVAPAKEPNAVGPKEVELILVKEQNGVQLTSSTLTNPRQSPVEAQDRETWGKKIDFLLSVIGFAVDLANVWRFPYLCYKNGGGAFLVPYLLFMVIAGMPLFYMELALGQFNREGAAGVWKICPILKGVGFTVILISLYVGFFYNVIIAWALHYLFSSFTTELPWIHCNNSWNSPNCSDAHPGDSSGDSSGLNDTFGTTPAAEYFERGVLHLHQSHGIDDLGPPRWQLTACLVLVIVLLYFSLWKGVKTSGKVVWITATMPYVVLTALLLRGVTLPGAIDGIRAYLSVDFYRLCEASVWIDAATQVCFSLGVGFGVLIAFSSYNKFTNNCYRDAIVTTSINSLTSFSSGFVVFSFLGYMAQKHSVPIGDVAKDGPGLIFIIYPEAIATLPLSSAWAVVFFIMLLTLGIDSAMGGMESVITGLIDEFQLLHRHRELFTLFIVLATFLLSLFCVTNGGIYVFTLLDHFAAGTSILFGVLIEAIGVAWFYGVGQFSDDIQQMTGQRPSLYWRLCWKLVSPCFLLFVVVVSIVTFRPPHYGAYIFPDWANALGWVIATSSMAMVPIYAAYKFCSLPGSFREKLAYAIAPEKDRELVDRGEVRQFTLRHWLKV
T3 sequence (P23975 whole entry): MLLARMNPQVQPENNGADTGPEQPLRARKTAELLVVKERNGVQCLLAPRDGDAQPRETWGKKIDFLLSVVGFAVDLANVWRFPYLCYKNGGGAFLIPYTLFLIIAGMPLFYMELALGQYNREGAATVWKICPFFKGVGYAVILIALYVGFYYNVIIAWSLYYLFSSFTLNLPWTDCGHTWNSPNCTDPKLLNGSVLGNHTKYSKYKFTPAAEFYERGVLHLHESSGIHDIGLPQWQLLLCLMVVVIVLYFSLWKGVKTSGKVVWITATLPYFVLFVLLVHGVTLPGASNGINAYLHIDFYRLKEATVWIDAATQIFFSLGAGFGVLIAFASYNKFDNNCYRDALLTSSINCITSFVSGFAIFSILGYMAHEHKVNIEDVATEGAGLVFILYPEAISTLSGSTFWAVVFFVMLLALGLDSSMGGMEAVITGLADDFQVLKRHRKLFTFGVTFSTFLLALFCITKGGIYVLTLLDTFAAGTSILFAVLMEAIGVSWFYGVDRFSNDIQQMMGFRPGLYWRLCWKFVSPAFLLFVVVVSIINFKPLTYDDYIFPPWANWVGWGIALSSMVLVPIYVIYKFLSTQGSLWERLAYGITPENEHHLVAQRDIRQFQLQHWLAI
T2 sequence (P31645 whole entry): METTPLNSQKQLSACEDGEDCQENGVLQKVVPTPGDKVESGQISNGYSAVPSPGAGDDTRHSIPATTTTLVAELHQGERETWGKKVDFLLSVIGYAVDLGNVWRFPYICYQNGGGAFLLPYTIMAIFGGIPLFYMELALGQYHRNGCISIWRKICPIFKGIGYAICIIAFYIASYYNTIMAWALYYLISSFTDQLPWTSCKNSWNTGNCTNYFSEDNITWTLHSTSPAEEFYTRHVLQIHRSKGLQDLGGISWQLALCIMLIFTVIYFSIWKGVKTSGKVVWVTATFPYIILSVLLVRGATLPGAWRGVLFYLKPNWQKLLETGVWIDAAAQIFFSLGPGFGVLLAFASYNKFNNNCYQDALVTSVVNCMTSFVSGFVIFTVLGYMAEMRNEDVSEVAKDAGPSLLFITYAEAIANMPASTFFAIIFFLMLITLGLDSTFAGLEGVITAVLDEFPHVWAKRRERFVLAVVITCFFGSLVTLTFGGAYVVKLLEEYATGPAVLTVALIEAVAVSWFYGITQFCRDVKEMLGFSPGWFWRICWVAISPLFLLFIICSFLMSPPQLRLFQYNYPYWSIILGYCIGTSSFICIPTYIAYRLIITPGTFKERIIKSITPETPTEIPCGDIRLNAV

Consider `COC(=O)C1=C(c2ccc3ccccc3c2)CCCCC1`, for which the Ki came to 392 µM in assay [1], 532 µM in assay [2] and 68 µM in assay [3].

On to `COC(=O)C1=C(c2ccc(Cl)cc2)CCCCC1`, for which the Ki in assay [1] came out at 15 µM; in assay [2] it was 706 µM; in assay [3], 84 µM; in assay [4], 2.2 µM; in assay [5], 20 µM.

For `COC(=O)C1=C(c2cccc(Cl)c2)CCC1`, the Ki was 34 µM in assay [1]; 2240 µM in assay [2]; 470 µM in assay [3]; 3.3 µM in assay [4]; 285 µM in assay [5].

For `COC(=O)C1=C(c2ccc(-c3ccccc3)cc2)CCCCC1`, the Ki worked out at 2 µM in assay [1]; 32 µM in assay [2]; 13 µM in assay [3]; 0.81 µM in assay [4]; 3.9 µM in assay [5].

As for `COC(=O)C1=C(c2cccc(N)c2)CCC1`, the Ki in assay [1] was found to be 875 µM; in assay [2] it was 1950 µM; in assay [3] it was 1320 µM; in assay [4] it was 121 µM; in assay [6], 2900 µM; in assay [5] it was 247 µM.

Turning to `C/C=C/C1=C(c2ccc(Cl)c(Cl)c2)CCCC1`, the Ki in assay [1] was 11 µM; in assay [2], 381 µM; in assay [3] it was 255 µM; in assay [4], 42 µM.

Take `COC(=O)C1=C(c2ccc(Cl)c(Cl)c2)CCC1`: the Ki came to 1.9 µM in assay [1]; 785 µM in assay [2]; 11 µM in assay [3]; 5.5 µM in assay [4]; 28 µM in assay [5].

Turning to `COC(=O)C1=C(c2ccc(Cl)c(Cl)c2)CCCCC1`, the Ki turned out to be 1.36 µM in assay [1]; 149 µM in assay [2]; 15 µM in assay [3]; 0.515 µM in assay [4]; 4.72 µM in assay [5].

Take `CCOC(=O)C1=C(c2ccc(Cl)c(Cl)c2)CCNC1`: the values for the Ki in assay [1], in assay [2] and in assay [3] were 0.922 µM, 0.217 µM and 2.5 µM, respectively.

For `COC(=O)C1=C(c2cccc([N+](=O)[O-])c2)CCCC1`, the Ki in assay [1] was found to be 239 µM; in assay [2], 28.7 µM; in assay [3], 121 µM.

On to `COC(=O)[C@@H]1CCCCC[C@@H]1c1ccc(C(C)(C)C)cc1`, for which the Ki in assay [1] amounted to 1140 µM; in assay [2], 1800 µM; in assay [3], 94 µM.

On to `COC(=O)C1=C(c2ccc3ccccc3c2)CCC1`, for which the Ki was found to be 4.1 µM in assay [1]; 417 µM in assay [2]; 39 µM in assay [3]; 7 µM in assay [4]; 26 µM in assay [5].

`COC(=O)C1=C(c2ccc(C(C)(C)C)cc2)CCCCC1`: the Ki in assay [1] amounted to 884 µM; in assay [2], 1040 µM; in assay [3] it was 62 µM.

`COC(=O)C1=C(c2cccc(C(F)(F)F)c2)CCCC1`: the Ki in assay [1] is 1050 µM; in assay [2], 5020 µM; in assay [3], 2110 µM.

`COC(=O)[C@@H]1CCCC[C@@H]1c1ccc(C(C)(C)C)cc1`: the Ki in assay [1] was 766 µM; in assay [2], 9120 µM; in assay [3], 675 µM.

Regarding `COC(=O)C1=C(c2ccc(C(C)(C)C)cc2)CCCC1`, the Ki was 605 µM in assay [1], 2250 µM in assay [2] and 1100 µM in assay [3].

Turning to `COC(=O)[C@@H]1CCCC[C@@H]1c1ccc(C(F)(F)F)cc1`, the Ki in assay [1] stood at 222 µM; in assay [2] it was 185 µM; in assay [3], 439 µM.

Turning to `COC(=O)C1=C(c2ccc(O)cc2)CCCC1`, the inhibition constant (Ki) in assay [1] amounted to 231 µM; in assay [2], 573 µM; in assay [3] it was 675 µM; in assay [5], 499 µM.

Take `COC(=O)C1=C(c2cccc(Cl)c2)CCCCC1`: the Ki in assay [1] stood at 22 µM; in assay [2], 463 µM; in assay [3], 85 µM; in assay [4], 3.78 µM.

In the case of `COC(=O)C1=C(c2ccc(OC(F)(F)F)cc2)CCC1`, the Ki was 2650 µM in assay [1], 3800 µM in assay [2] and 2880 µM in assay [3].

`COC(=O)C1=C(c2ccc(OC)cc2)CCC1`: the Ki in assay [1] is 140 µM; in assay [2] it was 2690 µM; in assay [3] it was 550 µM; in assay [4], 6.3 µM; in assay [5], 1390 µM.

`COC(=O)[C@@H]1CN(C)CC[C@@H]1c1ccccc1` (racemic): the values for the Ki in assay [1], in assay [2] and in assay [3] were 8.51 µM, 27 µM and 35.2 µM, respectively.

For `COC(=O)[C@@H]1CN(C)CC[C@H]1c1ccccc1` (racemic), the Ki in assay [1] turned out to be 17.4 µM; in assay [2] it was 46.7 µM; in assay [3] it was 36.3 µM.

As to `COC(=O)C1=C(c2ccc(C(C)(C)C)cc2)CCC1`, the Ki in assay [1] came to 302 µM; in assay [2] it was 1460 µM; in assay [3], 789 µM.

Regarding `COC(=O)C1=C(c2ccc(Cl)cc2)CCCC1`, the Ki in assay [1] is 85 µM; in assay [2] it was 1860 µM; in assay [3] it was 993 µM; in assay [4], 0.589 µM; in assay [5], 314 µM.

On to `COC(=O)C1=C(c2ccc(C(F)(F)F)cc2)CCCC1`, for which the figures for the Ki in assay [1], in assay [2] and in assay [3] were 590 µM, 4710 µM and 2020 µM, respectively.

Turning to `COC(=O)C1=C(c2ccc3ccccc3c2)CCCC1`, the Ki is 12 µM in assay [1]; 109 µM in assay [2]; 81 µM in assay [3]; 1.5 µM in assay [4]; 10 µM in assay [5].

Take `COC(=O)[C@@H]1CCCC[C@@H]1c1ccccc1`: the results for the Ki in assay [1], in assay [2] and in assay [3] were 975 µM, 1510 µM and 1360 µM, respectively.

`COC(=O)[C@@H]1CN(C)CC[C@@H]1c1ccc(I)cc1` (racemic): the Ki in assay [1] is 0.323 µM; in assay [2], 0.287 µM; in assay [3], 0.855 µM.

For the molecule `COC(=O)[C@@H]1CCCC[C@@H]1c1ccc(-c2ccccc2)cc1`, the Ki in assay [1] was 830 µM; in assay [2], 390 µM; in assay [3], 658 µM.

For the molecule `COC(=O)C1=C(c2cccc(Cl)c2)CCCC1`, the Ki in assay [1] was found to be 22 µM; in assay [2], 1180 µM; in assay [3], 339 µM; in assay [4], 26 µM; in assay [5], 871 µM.

For `COC(=O)C1=C(c2ccc(OC(F)(F)F)cc2)CCCC1`, the values for the Ki in assay [1], in assay [2] and in assay [3] were 1660 µM, 4680 µM and 2540 µM, respectively.

In the case of `CCOC(=O)C1=C(c2ccc3ccccc3c2)CCNC1`, the figures for the Ki in assay [1], in assay [2] and in assay [3] were 0.079 µM, 0.44 µM and 0.268 µM, respectively.

Take `COC(=O)[C@H]1[C@@H](c2ccc(I)cc2)C[C@H]2CC[C@@H]1N2C` [IODINE 2BETA-CARBOMETHOXY-3BETA-(4 IODOPHENYL)-TROPANE]: the Ki in assay [1] was 0.004 µM; in assay [2] it was 0.006 µM; in assay [3] it was 0.034 µM; in assay [4] it was 0.009 µM; in assay [6] it was 0.004 µM; in assay [5], 0.01 µM.

Consider `COC(=O)C1=C(c2ccccc2)CCCC1`, for which the Ki is 630 µM in assay [1], 668 µM in assay [2] and 2500 µM in assay [3].

Regarding `COC(=O)[C@@H]1CCCC[C@@H]1c1ccc(OC(F)(F)F)cc1`, the figures for the Ki in assay [1], in assay [2] and in assay [3] were 1180 µM, 605 µM and 719 µM, respectively.

With `COC(=O)C1=C(c2ccc(Cl)c(Cl)c2)CCCC1`, the Ki amounted to 2.1 µM in assay [1]; 228 µM in assay [2]; 14 µM in assay [3]; 0.625 µM in assay [4]; 4.9 µM in assay [5].

For the molecule `COC(=O)[C@@H]1CCCCC[C@@H]1c1ccc(-c2ccccc2)cc1`, the results for the Ki in assay [1], in assay [2] and in assay [3] were 313 µM, 73 µM and 51 µM, respectively.

For the molecule `COC(=O)[C@@H]1CCCC[C@@H]1c1cccc(C(F)(F)F)c1`, the figures for the Ki in assay [1], in assay [2] and in assay [3] were 569 µM, 1910 µM and 991 µM, respectively.

On to `COC(=O)[C@@H]1CN(C)CC[C@H]1c1ccc(I)cc1` (racemic), for which the Ki in assay [1] came to 1.25 µM; in assay [2], 2.81 µM; in assay [3], 2.3 µM.

Turning to `CCOC(=O)C1=C(c2cccc([N+](=O)[O-])c2)CCNC1`, the Ki in assay [1] is 20.6 µM; in assay [2] it was 3 µM; in assay [3] it was 10 µM.

Turning to `COC(=O)[C@@H]1CN(C)CC[C@@H]1c1ccc(Cl)c(Cl)c1` (stereo in doubt), the Ki in assay [1] was 59.4 µM; in assay [3], 41.6 µM.

For `COC(=O)c1ccccc1-c1ccc2ccccc2c1`, the Ki in assay [1] came to 4.06 µM; in assay [2], 620 µM; in assay [3], 46.7 µM.

As for `COC(=O)[C@@H]1CN(C)CC[C@@H]1c1ccc(Cl)c(Cl)c1` (stereo in doubt; 3a), the Ki was found to be 0.322 µM in assay [1] and 3.91 µM in assay [3].

On to `COC(=O)C1=C(c2ccc(Cl)cc2)CCC1`, for which the Ki in assay [1] stood at 18 µM; in assay [2], 2840 µM; in assay [3], 420 µM; in assay [4] it was 2.1 µM; in assay [5] it was 178 µM.

On to `COC(=O)C1=C(c2ccc(-c3ccccc3)cc2)CCCC1`, for which the Ki in assay [1] came to 264 µM; in assay [2] it was 841 µM; in assay [3], 215 µM.

Turning to `COC(=O)C1=C(c2ccc([N+](=O)[O-])cc2)CCC1`, the figures for the Ki in assay [1], in assay [2] and in assay [3] were 6.54 µM, 1140 µM and 111 µM, respectively.

`COC(=O)C1=C(c2ccc(S(C)(=O)=O)cc2)CCC1` registered an inhibition constant Ki in assay [2] of 3390 µM.
